Here are results for 12 compounds from ChEMBL document CHEMBL2010720, “Synthesis and evaluation of ursolic acid derivatives as potent cytotoxic agents” (Bioorg Med Chem Lett, 2012).

Test [1] deals with AGS. Description: Cytotoxicity against human AGS cells after 48 hrs by MTT assay. The class given is functional, cell-based. In outline: (§1)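 Cells seeded at 1×10^4 per well and treated 24 h later for 48 h at 10, 20, 40, 60, 80 and 100 µM, each in six wells. Compounds came from 20 mM DMSO stocks diluted in medium; the vehicle control matched the DMSO of the top dose. MTT was added for 4 h, formazan dissolved in DMSO and read at 570 nm. IC50 was taken as the concentration giving 50% growth inhibition.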

For another test, the system named is HepG2. The test can be described thus: Cytotoxicity against human HepG2 cells after 48 hrs by MTT assay. The class given is functional, cell-based. The settings on record: HepG2, 48 h. The method, boiled down:
as §1

Another test has as its system HT-29. Description: Cytotoxicity against human HT-29 cells after 48 hrs by MTT assay. Particulars: HT-29, 48 h. The class given is functional, cell-based. In outline:
as §1

The next test relates to PC-3. The test can be described thus: Cytotoxicity against human PC3 cells after 48 hrs by MTT assay. The format is functional, cell-based. The settings on record: PC-3, 48 h. In outline: as §1
Test [2] relates to AGS. The test can be described thus: Cell cycle arrest in human AGS cells assessed as accumulation at G2/M phase cells at 10 uM after 48 hrs by flow cytometry (reference value: 35.37 +/- 3.73%). The format is functional.
Test [3] relates to AGS. Description: Cell cycle arrest in human AGS cells assessed as accumulation at sub-G0/G1 phase cells at 10 uM after 48 hrs by flow cytometry (reference value: 1.56 +/- 0.20%). The class given is functional.
Test [4] deals with AGS. The test can be described thus: Cell cycle arrest in human AGS cells assessed as accumulation at G0/G1 phase cells at 10 uM after 48 hrs by flow cytometry (reference value: 28.07 +/- 3.52%). The format is functional.
For test [5], the system named is AGS. Description: Cell cycle arrest in human AGS cells assessed as accumulation at S phase cells at 10 uM after 48 hrs by flow cytometry (reference value: 36.56 +/- 0.36%). The class given is functional.
For test [6], the system named is AGS. The test can be described thus: Induction of apoptosis in human AGS cells assessed as viable cells at 5 uM after 24 hrs by annexin-V/PI staining-based flow cytometric analysis (reference value: 95.5%). The class given is functional. Particulars: read-out: Activity.
In test [7] the test system is AGS. Description: Induction of apoptosis in human AGS cells assessed as early apoptotic cells at 5 uM after 24 hrs by annexin-V/PI staining-based flow cytometric analysis (reference value: 1.9%). The class given is functional.
In test [8] the test system is AGS. The test can be described thus: Induction of apoptosis in human AGS cells assessed as late apoptotic cells at 5 uM after 24 hrs by annexin-V/PI staining-based flow cytometric analysis (reference value: 2.5%). The format is functional.
In test [9] the test system is AGS. The test can be described thus: Induction of apoptosis in human AGS cells assessed as viable cells at 10 uM after 24 hrs by annexin-V/PI staining-based flow cytometric analysis (reference value: 95.5%). The format is functional. Particulars: read-out: Activity.
Test [10] concerns AGS. Description: Induction of apoptosis in human AGS cells assessed as early apoptotic cells at 10 uM after 24 hrs by annexin-V/PI staining-based flow cytometric analysis (reference value: 1.9%). The class given is functional.
In test [11] the test system is AGS. Description: Induction of apoptosis in human AGS cells assessed as late apoptotic cells at 10 uM after 24 hrs by annexin-V/PI staining-based flow cytometric analysis (reference value: 2.5%). The class given is functional.
Test [12] deals with AGS. The test can be described thus: Induction of apoptosis in human AGS cells assessed as viable cells at 20 uM after 24 hrs by annexin-V/PI staining-based flow cytometric analysis (reference value: 95.5%). The class given is functional. Particulars: read-out: Activity.
The test system of test [13] is AGS. Description: Induction of apoptosis in human AGS cells assessed as early apoptotic cells at 20 uM after 24 hrs by annexin-V/PI staining-based flow cytometric analysis (reference value: 1.9%). The class given is functional.
The test system of test [14] is AGS. Description: Induction of apoptosis in human AGS cells assessed as late apoptotic cells at 20 uM after 24 hrs by annexin-V/PI staining-based flow cytometric analysis (reference value: 2.5%). The class given is functional.
The subject of test [15] is AGS. The test can be described thus: Induction of apoptosis in human AGS cells assessed as necrotic cells at 5 uM after 24 hrs by annexin-V/PI staining-based flow cytometric analysis (reference value: 0.1%). The class given is functional.
Test [16] relates to AGS. The test can be described thus: Induction of apoptosis in human AGS cells assessed as necrotic cells at 10 uM after 24 hrs by annexin-V/PI staining-based flow cytometric analysis (reference value: 0.1%). The format is functional.
For test [17], the system named is AGS. Description: Induction of apoptosis in human AGS cells assessed as necrotic cells at 20 uM after 24 hrs by annexin-V/PI staining-based flow cytometric analysis (reference value: 0.1%). The format is functional.
Test [18] relates to AGS. Description: Cell cycle arrest in human AGS cells assessed as accumulation at sub-G0/G1 phase at 20.6 uM after 48 hrs by flow cytometry (reference value: 1.56 +/- 0.20%). The class given is functional.
Test [19] deals with AGS. The test can be described thus: Cell cycle arrest in human AGS cells assessed as accumulation at G0/G1 phase cells at 20.6 uM after 48 hrs by flow cytometry (reference value: 28.07 +/- 3.52%). The format is functional.
In test [20] the test system is AGS. The test can be described thus: Cell cycle arrest in human AGS cells assessed as accumulation at S phase cells at 20.6 uM after 48 hrs by flow cytometry (reference value: 36.56 +/- 0.36%). The class given is functional.
Test [21] deals with AGS. Description: Cell cycle arrest in human AGS cells assessed as accumulation at G2/M phase cells at 20.6 uM after 48 hrs by flow cytometry (reference value: 35.37 +/- 3.73%). The format is functional.

In the case of `C[C@H]1[C@H](C)CC[C@]2(C(=O)NC(CC(=O)O)C(=O)O)CC[C@]3(C)C(=CC[C@@H]4[C@@]5(C)CC[C@H](O)C(C)(C)[C@@H]5CC[C@]43C)[C@H]12` (stereo not given in full), the IC50 with AGS [1], in the test with HepG2, with HT-29 and in the test with PC-3 was above 100 µM each time.

Regarding `C[C@H]1[C@H](C)CC[C@]2(C(=O)NC(CCC(=O)O)C(=O)O)CC[C@]3(C)C(=CC[C@@H]4[C@@]5(C)CC[C@H](O)C(C)(C)[C@@H]5CC[C@]43C)[C@H]12` (stereo not given in full), the half-maximal inhibitory concentration (IC50) in the test on AGS [1], in the test on HepG2, with HT-29 and in the test with PC-3 was above 100 µM each time.

Consider `CC(=O)O[C@H]1CC[C@]2(C)[C@H]3CC=C4[C@@H]5[C@@H](C)[C@H](C)CC[C@]5(C(=O)NCCN)CC[C@@]4(C)[C@]3(C)CC[C@H]2C1(C)C`, for which the Activity turned out to be 46.72% with AGS [2], 88.3% in the test on AGS [3], 51.86% with AGS [4] and 1.42% with AGS [5]. The IC50 is below 10 µM in the test on AGS [1], 12.4 µM with HepG2, below 10 µM in the test on HT-29 and below 10 µM in the test on PC-3.

For `C[C@H]1[C@H](C)CC[C@]2(C(=O)NCCN)CC[C@]3(C)C(=CC[C@@H]4[C@@]5(C)CC[C@H](O)C(C)(C)[C@@H]5CC[C@]43C)[C@H]12`, the Activity came out at 2.51% with AGS [2]; 92.64% in the test with AGS [3]; 30.83% with AGS [4]; 66.66% in the test on AGS [5]; 8.9% in the test with AGS [7]; 6.1% in the test with AGS [8]. The Activity is recorded as 27.7% in the test on AGS [10]; 11.8% in the test with AGS [11]; 68.6% in the test with AGS [13]; 17.2% in the test with AGS [14]; 0.2% in the test on AGS [15]; 0.7% with AGS [16]. Further, in the test on AGS [17], the Activity was found to be 0.5%. Further, the IC50 was 11.4 µM in the test with AGS [1], 21.3 µM in the test with HepG2, 14.3 µM with HT-29 and below 10 µM in the test with PC-3. The viability at 5 µM in the test on AGS [6] was 84.7%. Besides, in the test with AGS [9], the viability at 10 µM was 59.9%. The viability at 20 µM in the test on AGS [12] is 13.7%.

Take `CC(=O)O[C@H]1CC[C@]2(C)[C@H]3CC=C4[C@@H]5[C@@H](C)[C@H](C)CC[C@]5(C(=O)NCCNC(=O)CN)CC[C@@]4(C)[C@]3(C)CC[C@H]2C1(C)C`: the Activity with AGS [2] came to 37.66%; in the test on AGS [3], 75.45%; in the test with AGS [4], 36.97%; in the test on AGS [5], 25.37%. Also, the IC50 with AGS [1] is below 10 µM; in the test with HepG2, 15.5 µM; in the test with HT-29, 20.2 µM; with PC-3, 14.3 µM.

As for `CSCC[C@H](N)C(=O)NCCNC(=O)[C@]12CC[C@@H](C)[C@H](C)[C@H]1C1=CC[C@@H]3[C@@]4(C)CC[C@H](OC(C)=O)C(C)(C)[C@@H]4CC[C@@]3(C)[C@]1(C)CC2`, the Activity in the test on AGS [2] is reported as 45.03%; with AGS [3] it was 82.38%; with AGS [4] it was 54.97%; with AGS [5], 0%. In addition, the IC50 with AGS [1], with HepG2, in the test with HT-29 and in the test on PC-3 was below 10 µM in each case.

For the compound `CC(=O)O[C@H]1CC[C@]2(C)[C@H]3CC=C4[C@@H]5[C@@H](C)[C@H](C)CC[C@]5(C(=O)NCCNC(=O)[C@@H](N)Cc5ccccc5)CC[C@@]4(C)[C@]3(C)CC[C@H]2C1(C)C`, the Activity in the test with AGS [2] is 35.31%; in the test on AGS [3], 87.64%; in the test with AGS [4], 63.49%; in the test on AGS [5], 2.06%. In addition, the IC50 with AGS [1], in the test with HepG2, with HT-29 and in the test on PC-3 was below 10 µM in each case.

As to `C[C@H]1[C@H](C)CC[C@]2(C(=O)NCCNC(=O)CN)CC[C@]3(C)C(=CC[C@@H]4[C@@]5(C)CC[C@H](O)C(C)(C)[C@@H]5CC[C@]43C)[C@H]12`, the Activity in the test with AGS [2] is listed as 71.45%; in the test with AGS [3] it was 44.69%; with AGS [4], 17.72%; in the test with AGS [5], 11.23%. Besides, the values for the IC50 with AGS [1] and in the test on PC-3 were 10.2 µM and 19.6 µM, respectively.

Turning to `CSCC[C@H](N)C(=O)NCCNC(=O)[C@]12CC[C@@H](C)[C@H](C)[C@H]1C1=CC[C@@H]3[C@@]4(C)CC[C@H](O)C(C)(C)[C@@H]4CC[C@@]3(C)[C@]1(C)CC2`, the Activity in the test on AGS [2] came out at 68.65%; in the test with AGS [3] it was 50.03%; in the test on AGS [4], 12.9%; in the test on AGS [5] it was 18.46%. For the same compound, the IC50 was below 10 µM in the test with AGS [1], 16 µM with HepG2 and below 10 µM with PC-3.

`C[C@H]1[C@H](C)CC[C@]2(C(=O)NCCNC(=O)[C@@H](N)Cc3ccccc3)CC[C@]3(C)C(=CC[C@@H]4[C@@]5(C)CC[C@H](O)C(C)(C)[C@@H]5CC[C@]43C)[C@H]12`: the Activity in the test with AGS [2] was 45.59%; in the test with AGS [3], 47.73%; in the test with AGS [4], 42.62%; with AGS [5], 11.79%. In addition, the IC50 with AGS [1] and with PC-3 was below 10 µM in each case.

Regarding `CC(=O)O[C@H]1C(=O)[C@@]2(C)[C@H]([C@H](OC(=O)c3ccccc3)[C@]3(O)C[C@H](OC(=O)[C@H](O)[C@@H](NC(=O)c4ccccc4)c4ccccc4)C(C)=C1C3(C)C)[C@]1(OC(C)=O)CO[C@@H]1C[C@@H]2O` [PACLITAXEL], the Activity stood at 86.18% with AGS [2], 70.41% in the test on AGS [3], 5.92% with AGS [4] and 7.9% with AGS [5]. In addition, the IC50 in the test on AGS [1] was below 10 µM; with HepG2 it was 30.7 µM; in the test on HT-29, below 10 µM; with PC-3, 57.2 µM.

Turning to `C[C@H]1[C@H](C)CC[C@]2(C(=O)O)CC[C@]3(C)C(=CC[C@@H]4[C@@]5(C)CC[C@H](O)C(C)(C)[C@@H]5CC[C@]43C)[C@H]12` [URSOLIC ACID], the IC50 came out at 20.6 µM in the test with AGS [1], 53.4 µM in the test on HepG2, 25.3 µM in the test with HT-29 and 22.3 µM in the test with PC-3. For the same compound, the Activity in the test on AGS [18] stood at 86.53%; in the test with AGS [19], 33.2%; in the test on AGS [20] it was 14.64%; in the test with AGS [21] it was 52.16%.
